In article PMC9059116 (Journal of Medicinal Chemistry, 2022):

Legend:
Assay type in all cases: cell-based
[1] = system: eIF4E phosphorylation (MNK1/2 activity) in MDA-MB-231 cells; assay: western blot of eIF4E phosphorylation; details: for inhibition of eIF4E phosphorylation: MDA-MB-231 cells, 24 h, western blot
In short: (§1)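 MDA-MB-231 cells were grown in DMEM with 10% heat-inactivated FBS and penicillin/streptomycin, seeded at 6000 cells/cm² 24 h before treatment. DMSO was kept below 0.5%, with DMSO as negative control. Immunoblotting used ECL detection, with β-actin (1:20 000) probed.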

[2] = system: MNK1 phosphorylation at T209/214 in MDA-MB-231 cells; assay: western blot of MNK1 phosphorylation at T209/214 in MDA-MB-231 cells; details: MDA-MB-231, 24 h
In short: as §1

[3] = molecular target: MNK1-eIF4G interaction in HEK-293 cells (Homo sapiens, UniProt Q9BUB5); assay: immunoprecipitation of endogenous eIF4G, MNK1-eIF4G interaction in HEK-293 cells; details: HEK-293, 20 μM EB1 or 100 nM eFT508, UV irradiation and 40 min recovery
MNK1-eIF4G interaction in HEK-293 cells, sequence (Q9BUB5 1-424 isoform Q9BUB5-2): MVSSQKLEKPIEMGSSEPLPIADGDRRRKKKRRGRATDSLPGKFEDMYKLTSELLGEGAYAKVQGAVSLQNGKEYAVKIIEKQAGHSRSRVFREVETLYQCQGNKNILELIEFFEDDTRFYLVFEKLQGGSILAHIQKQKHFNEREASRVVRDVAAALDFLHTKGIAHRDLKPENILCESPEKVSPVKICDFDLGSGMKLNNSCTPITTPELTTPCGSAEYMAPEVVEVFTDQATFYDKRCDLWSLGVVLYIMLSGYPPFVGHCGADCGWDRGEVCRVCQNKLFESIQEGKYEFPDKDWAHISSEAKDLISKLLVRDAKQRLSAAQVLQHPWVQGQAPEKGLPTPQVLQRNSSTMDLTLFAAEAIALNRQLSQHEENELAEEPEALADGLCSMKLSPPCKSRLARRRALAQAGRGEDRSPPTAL
In short: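 HEK-293 cells were treated 24 h with DMSO or inhibitor, then UV-irradiated (60 J/m²) and recovered 40 min at 37 °C. Anti-eIF4G was bound to protein A beads (4 h, 4 °C), then incubated overnight at 4 °C with about 2 mg precleared lysate. Beads were washed, boiled 5 min at 95 °C, and probed for MNK1 by immunoblot.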

[4] = system: MDA-MB-231 cells; assay: crystal violet growth assay, MDA-MB-231; details: MDA-MB-231, 72 h, up to 200 nM
In short: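 Cells kept in DMEM (4.5 g/L glucose) with 10% heat-inactivated FBS and penicillin/streptomycin at 37 °C, 5% CO2. Seeded at 6000 cells/cm², treated 24 h later for 72 h; DMSO kept below 0.5%, DMSO as negative control. Fixed 30 min in 4% formaldehyde, PBS washes, stained 15 min with 0.5% crystal violet, dye dissolved in 15% AcOH, OD 595 nm. Three independent experiments, standard deviation.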

Nc1n[nH]c2nc(-c3ccccc3)cc(-c3ccccc3)c12 [6b, 4,6-Diphenyl-1H-pyrazolo[3,4-b]pyridin-3-amine]
inhibition of eIF4E phosphorylation after UV stimulation ([1]; MDA-MB-231, pretreatment with inhibitor, UV irradiation, 40 min recovery): strongly inhibited eIF4E phosphorylation
inhibition of eIF4E phosphorylation [1]: clear inhibition of eIF4E phosphorylation
inhibition of eIF4E phosphorylation ([1]; listed as EB1): more potent than CGP5738 but less active than the eFT508

Nc1ncnc2[nH]nc(Nc3ccc(F)cc3)c12 [CGP57380 (2), CGP57380]
effect on activating phosphorylation of MNK1 at T209/214 [2]: strongly induced phosphorylation of MNKs at T209/214

Cc1cc(Nc2cc(N)ncn2)c(=O)n2c1C(=O)NC21CCCCC1 [eFT508 (3), eFT508]
effect on activating phosphorylation of MNK1 at T209/214 [2]: strongly induced phosphorylation of MNKs at T209/214
effect on interaction between MNK1 and eIF4G [3]: strongest interaction of eIF4G with MNK1
effect on cell growth [4]: not able to inhibit the growth
inhibition of eIF4E phosphorylation [1]: complete inhibition of eIF4E phosphorylation can be already observed at low nanomolar concentrations
